Experimental findings from ChEMBL document CHEMBL1139691, “Microwave-assisted synthesis of thieno[2,3-c]pyridine derivatives as a new series of allosteric enhancers at the adenosine A(1) receptor” (Bioorg Med Chem Lett, 2006) are described below.

Assay [1] addresses Adenosine A2 receptor (Homo sapiens) (UniProt P29275+P29274). As to the kind of experiment: Displacement of [3H]ZM 241385 from human adenosine A2 receptor expressed in CHO cells at 10 uM. Format: cell-based. In a few lines:
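Competition for [3H]ZM 241385 at CHO hA2A membranes (100 µg protein), 60 min at 4 °C, Tris-HCl with MgCl2, pH 7.4. Nonspecific binding defined with 1 µM ZM241385. Compound tested at 10 µM; percent displacement reported, n = 3.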
In general terms: Displacement assays read how much labelled ligand stays bound in the presence of the test substance.

Assay [2] concerns the target T1, Adenosine receptor A1 (Homo sapiens) (UniProt P30542).
T1 sequence (whole entry): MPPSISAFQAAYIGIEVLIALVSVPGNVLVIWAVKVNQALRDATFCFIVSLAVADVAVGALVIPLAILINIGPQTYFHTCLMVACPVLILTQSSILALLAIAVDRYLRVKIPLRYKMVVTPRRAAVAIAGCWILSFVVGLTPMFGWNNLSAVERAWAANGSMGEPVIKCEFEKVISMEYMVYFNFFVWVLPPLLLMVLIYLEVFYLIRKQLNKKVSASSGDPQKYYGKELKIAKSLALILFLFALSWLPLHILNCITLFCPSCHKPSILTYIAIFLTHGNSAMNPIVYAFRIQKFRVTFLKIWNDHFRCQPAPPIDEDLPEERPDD
Nature of the assay: Displacement of [3H]DPCPX from human adenosine A1 receptor expressed in CHO cells at 10 uM. In kind it is cell-based. A digest of the protocol:
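Competition for 1 nM [3H]DPCPX at CHO hA1 membranes (100 µg protein), 150 min at 25 °C, Tris-HCl pH 7.4. Nonspecific binding defined with 1 µM DPCPX. Compound tested at 10 µM; percent displacement reported, n = 3.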

Assay [3] concerns the target T1, Adenosine receptor A1 (Homo sapiens). As to the kind of experiment: Activity at human recombinant adenosine A1 receptor expressed in CHO cells assessed as inhibition of forskolin-stimulated cAMP accumulation in presence of CPA at 0.01 uM relative to control. Also noted: scale not given: the % may be the effect or the level left. In kind it is functional, cell-based. A digest of the protocol: (§1)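 CHO cells stably expressing human A1 receptor (about 5 pmol/mg protein), grown 48–72 h in Ham's F12 with FBS and G-418. Cells were washed in HBSS for 6 min at 37 °C, then incubated 6 min at 37 °C in HBSS with adenosine deaminase (0.5 U/ml), 20 µM rolipram, 1 µM forskolin and 0.03 nM CPA, plus compound at 0.01–10 µM. Stopped with 50 mM HCl; cAMP read by acetylation radioimmunoassay. Quadruplicates; averaged over six experiments.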
(In general: Changes in cAMP serve as a functional read-out for many G protein-coupled receptors.)

Assay [4] has the same target. As to the kind of experiment: Activity at human recombinant adenosine A1 receptor expressed in CHO cells assessed as inhibition of forskolin-stimulated cAMP accumulation in the presence of CPA relative to control. Format: functional, cell-based. Also noted: scale not given: the % may be the effect or the level left. A digest of the protocol: as §1
The target is the same in assay [5]. Nature of the assay: Activity at human recombinant adenosine A1 receptor expressed in CHO cells assessed as inhibition of forskolin-stimulated cAMP accumulation in presence of CPA at 10 uM relative to control. In kind it is functional, cell-based. Also noted: scale not given: the % may be the effect or the level left. In a few lines:
as §1

Assay [6] has the same target. As to the kind of experiment: Activity at human recombinant adenosine A1 receptor expressed in CHO cells assessed as inhibition of forskolin-stimulated cAMP accumulation in presence of CPA at 1 uM relative to control. In kind it is functional, cell-based. Also noted: scale not given: the % may be the effect or the level left. A digest of the protocol: as §1
The target is the same in assay [7]. Nature of the assay: Activity at human recombinant adenosine A1 receptor expressed in CHO cells assessed as inhibition of forskolin-stimulated cAMP accumulation in presence of CPA at 0.1 uM relative to control. Also noted: scale not given: the % may be the effect or the level left. Format: functional, cell-based. A digest of the protocol:
as §1

The target in assay [8] is T2, Adenosine receptor A3 (Homo sapiens) (UniProt P0DMS8).
T2 sequence (whole entry): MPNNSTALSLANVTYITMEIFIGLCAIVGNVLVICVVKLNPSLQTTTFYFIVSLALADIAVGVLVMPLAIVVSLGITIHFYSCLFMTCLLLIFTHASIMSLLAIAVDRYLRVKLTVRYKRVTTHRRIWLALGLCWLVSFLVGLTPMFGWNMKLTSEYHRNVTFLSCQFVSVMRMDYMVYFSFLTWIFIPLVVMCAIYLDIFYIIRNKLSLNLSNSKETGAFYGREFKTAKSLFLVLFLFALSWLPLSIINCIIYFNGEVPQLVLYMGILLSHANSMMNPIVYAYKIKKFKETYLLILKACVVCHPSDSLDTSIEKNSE
Nature of the assay: Displacement of [3H]MRE-3008F20 from human adenosine A3 receptor expressed in CHO cells at 10 uM. In kind it is cell-based. A digest of the protocol:
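Competition for [3H]MRE-3008F20 at CHO hA3 membranes (100 µg protein), 150 min at 4 °C, Tris-HCl with MgCl2 and 1 mM EDTA, pH 7.4. Compound tested at 10 µM; percent displacement reported, n = 3.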

For assay [9], the target named is T1, Adenosine receptor A1 (Homo sapiens). Nature of the assay: Activity at human recombinant adenosine A1 receptor expressed in CHO cells assessed as inhibition of forskolin-stimulated cAMP accumulation in the presence of CPA at 10 uM. In kind it is functional, cell-based. Also noted: scale not given: the % may be the effect or the level left. In a few lines:
as §1

SMILES strings stand for the structures. Active and inactive are the calls of the source. The calls are words filed in the database; no cut-off is given here.

What is called inhibition is how much of the control response was suppressed. As for `Cc1sc(N)c(C(=O)c2cccc(C(F)(F)F)c2)c1C`, the inhibition in assay [1] and in assay [2] was 0% throughout. For the same compound, the Activity is 97% in [3]; 48% in assay [4]; 52% in assay [5]; 81% in assay [6]; 93% in assay [7].

For the compound `Nc1sc2cnccc2c1C(=O)c1ccc(Cl)cc1`, the inhibition in assay [1] was 0%; in assay [2], 50%; in assay [8], 0%. In addition, the Activity is 104% in assay [3], 114% in [5], 96% in [6] and 102% in assay [7].

On to `Nc1sc2cnccc2c1C(=O)c1cccc(C(F)(F)F)c1`, for which the inhibition in assay [1], in assay [2] and in assay [8] was 0% each time. Further, the Activity is 37% in assay [9]; 101% in assay [3]; 63% in [5]; 82% in [6]; 95% in [7].

As to `Cc1ccc(C(=O)c2c(N)sc3cnccc23)cc1`, the inhibition is 0% in assay [1], 45% in assay [2] and 0% in assay [8]. In addition, the Activity in assay [3] was 102%; in assay [5], 121%; in assay [6], 107%; in [7], 107%.

`Nc1sc2cnccc2c1C(=O)c1ccc(Cl)c(Cl)c1`: the inhibition in assay [1], in [2] and in [8] was 0% in each case. In addition, the Activity in assay [3] is 113%; in assay [5], 105%; in assay [6], 103%; in [7], 108%.

As for `Nc1sc2cnccc2c1C(=O)c1cccc2ccccc12`, the inhibition in assay [1], in assay [2] and in [8] was 0% each time. Moreover, in [9], the outcome was Active. For the same compound, the Activity is 113% in assay [3], 66% in [5], 107% in assay [6] and 112% in assay [7].

With `COc1ccc(C(=O)c2c(N)sc3cnccc23)cc1`, the inhibition in assay [1], in [2] and in [8] was 0% in each case. In addition, the Activity in assay [3] turned out to be 95%; in assay [5], 94%; in [6] it was 90%; in assay [7], 97%.

Turning to `Nc1sc2cnccc2c1C(=O)c1ccccc1`, the inhibition in [1], in [2] and in assay [8] was 0% throughout. The Activity in [3] came to 91%; in assay [5] it was 100%; in [6] it was 90%; in [7], 89%.

As to `Nc1sc2cnccc2c1C(=O)c1cccs1`, the inhibition turned out to be 0% in [1], 35% in assay [2] and 0% in assay [8]. Besides, the Activity stood at 111% in assay [3], 98% in [5], 107% in [6] and 104% in assay [7].

Take `Nc1sc2cnccc2c1C(=O)c1ccc(Br)cc1`: the inhibition in assay [1], in assay [2] and in assay [8] was 0% throughout. The Activity came out at 97% in assay [3], 104% in assay [5], 84% in assay [6] and 89% in [7].

`Nc1sc2cnccc2c1C(=O)c1ccccc1Cl`: the inhibition in assay [1], in [2] and in [8] was 0% each time. Also, the Activity in [3] worked out at 103%; in assay [5], 111%; in assay [6], 97%; in assay [7], 98%.
